Data published in ChEMBL document CHEMBL3526077, “Prediction of human metabolism of FK3453 by aldehyde oxidase using chimeric mice transplanted with human or rat hepatocytes” (Drug Metab Dispos, 2012).

Key:
[1] = Total clearance in chimeric mouse transplanted with human hepatocytes at 3 mg/kg, iv; type: ADME, organism-based, Hepatocyte; set-up: dose 3 mg/kg, route intravenous
Procedure, shortened: (§1)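 Single 3 mg/kg intravenous dose in 10% DMSO, 10% PEG400 with equimolar HCl in saline to h-PXB or r-PXB mice (n=3~4). Orbital-vein plasma collected over 0–6 hr and measured by LC/MS/MS. Non-compartmental analysis; AUC by trapezoidal rule extrapolated to infinity; CLt = Dose/AUCiv.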

[2] = AUC in rat at 3.2 mg/kg, po; type: ADME, organism-based; set-up: dose 3.2 mg/kg, route oral; details: plasma
[3] = AUC in chimeric mouse transplanted with human hepatocytes at 3 mg/kg, po; type: ADME, organism-based, Hepatocyte; set-up: dose 3 mg/kg, route oral
Procedure, shortened: (§2)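 Single 3 mg/kg oral dose of compound in 50% PEG400 with equimolar HCl in saline to h-PXB or r-PXB mice (n=3~4). Orbital-vein blood (heparinized) taken over 0–6 hr; plasma stored at -30°C and assayed by LC/MS/MS. Non-compartmental analysis: Cmax from observed values, AUC by trapezoidal rule extrapolated to infinity, CLoral = Dose/AUCpo.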

[4] = Half life in chimeric mouse transplanted with human hepatocytes at 3 mg/kg, iv; type: ADME, organism-based, Hepatocyte; set-up: dose 3 mg/kg, route intravenous; procedure, shortened: as §1
[5] = Total clearance in chimeric mouse transplanted with rat hepatocytes at 3 mg/kg, iv; type: ADME, organism-based, Hepatocyte; set-up: dose 3 mg/kg, route intravenous; details: read-out: CLH; procedure, shortened: as §1
[6] = Drug excretion in urine of chimeric mouse transplanted with rat hepatocytes at 3 mg/kg, iv as single dose; type: ADME, organism-based, Hepatocyte; set-up: dose 3 mg/kg, route intravenous; details: read-out: Drug excretion
Procedure, shortened: (§3)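 After a 3 mg/kg i.v. dose, pooled urine and feces were collected from metabolic cages over 0–24 hr (n=3). Samples were homogenized in 10 volumes of water, mixed with acetonitrile and analysed by UPLC (UV 254 nm) and LC/MS/MS. Excretion expressed as % of dose.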

[7] = AUC in human at 10 mg, po; type: ADME, organism-based; details: plasma
[8] = Cmax in human at 10 mg, po; type: ADME, organism-based; set-up: dose 10 mg, route oral; details: in vivo
Mus musculus [9] = experiment: Drug metabolism in plasma of chimeric mouse transplanted with rat hepatocytes at 3 mg/kg, iv as single dose; type: ADME, organism-based, Hepatocyte; set-up: dose 3 mg/kg, route intravenous
Procedure, shortened: (§4)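 Pooled plasma from h-PXB or r-PXB mice after a 3 mg/kg i.v. dose was mixed with an equal volume of acetonitrile and centrifuged. Metabolites were profiled by C18 UPLC with ammonium formate/acetonitrile gradient, UV 254 nm, and Orbitrap MS/MS. Scored as detected or not detected.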

[10] = Total clearance in rat at 3 mg/kg, iv; type: ADME, organism-based; set-up: dose 3 mg/kg, route intravenous; details: in vivo
[11] = Cmax in chimeric mouse transplanted with human hepatocytes at 3 mg/kg, po; type: ADME, organism-based, Hepatocyte; set-up: dose 3 mg/kg, route oral; procedure, shortened: as §2
Mus musculus [12] = experiment: Drug metabolism in plasma of chimeric mouse transplanted with human hepatocytes at 3 mg/kg, iv as single dose; type: ADME, organism-based, Hepatocyte; set-up: dose 3 mg/kg, route intravenous; procedure, shortened: as §4
[13] = Drug excretion in feces of chimeric mouse transplanted with rat hepatocytes at 3 mg/kg, iv as single dose; type: ADME, organism-based, Hepatocyte; set-up: dose 3 mg/kg, route intravenous; details: read-out: Drug excretion; procedure, shortened: as §3
[14] = Retention time of the compound by UV/mass spectrometry; type: physicochemical
Procedure, shortened: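 Retention time on Acquity BEH C18 column (1.7 µm, 2.1×100 mm). Mobile phase 5 mM ammonium formate with 5% acetonitrile against acetonitrile, at 0.2 mL/min. Gradient: 100:0 to 2.5 min, linear to 65:35 by 25 min, 10:90 to 27 min. Detection by UV at 254 nm and MS.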

[15] = Half life in chimeric mouse transplanted with rat hepatocytes at 3 mg/kg, iv; type: ADME, organism-based, Hepatocyte; set-up: dose 3 mg/kg, route intravenous; procedure, shortened: as §1
[16] = Clearance in human at 10 mg, po; type: ADME, organism-based; details: in vivo
[17] = Cmax in rat at 3.2 mg/kg, po; type: ADME, organism-based; set-up: dose 3.2 mg/kg, route oral; details: in vivo
[18] = Oral bioavailability in chimeric mouse transplanted with rat hepatocytes at 3 mg/kg; type: ADME, organism-based, Hepatocyte

- clearance [1]: 70.7 mL/min/kg
- AUC [2]: 1790 ng·h/mL
- AUC [3]: 214 ng·h/mL
- half-life [4]: 42 min
- clearance [5]: 34 mL/min/kg
- dose excreted [6]: 0.1%
- AUC [7]: 2.19 ng·h/mL
- Cmax [8]: 1.5 ng/mL
- Drug metabolism (Mus musculus [9]): metabolite_detected
- clearance [10]: 10.8 mL/min/kg
- Cmax [11]: 253 ng/mL
- Drug metabolism (Mus musculus [12]): metabolite_detected
- dose excreted [13]: 1.1%
- Retention_time [14]: 20 min
- half-life [15]: 48 min
- CL/F [16]: 1090 mL/min/kg
- Cmax [17]: 544 ng/mL
- bioavailability [18]: 52.6%
Structure (SMILES): CC(C)n1nc(-c2cnc(N)nc2-c2ccccc2)ccc1=O
